Data from ChEMBL document CHEMBL1250516, “Potent and fully noncompetitive peptidomimetic inhibitor of multidrug resistance P-glycoprotein” (J Med Chem, 2010).
Square brackets hold non-standard residues; d marks the D form. Peptide text beside a SMILES is read from it. * marks the point of attachment. Hyp = O=C(O)[C@@H]1C[C@@H](O)CN1; Aad = N[C@@H](CCCC(=O)O)C(=O)O; Cbz = O=C(OCc1ccccc1)*; PhAc = O=C(Cc1ccccc1)*; Boc = CC(C)(C)OC(=O)*; OBn = c1ccc(CO*)cc1; Bn = c1ccc(C*)cc1; OtBu = CC(C)(C)O*; tBu = CC(C)(C)*

What was measured:
[1] = target: T1, MDR1 (P-glycoprotein, ABCB1) (Homo sapiens, UniProt P08183); test: Inhibition of human MDR1 expressed in mouse NIH3T3 cells assessed as inhibition of drug efflux in at 10 uM by flow cytometry; format: cell-based; settings: mouse NIH3T3 cells expressing human MDR1
[2] = target: T1, MDR1 (P-glycoprotein, ABCB1); test: Inhibition of human MDR1 expressed in mouse NIH3T3 cells assessed as inhibition of drug efflux in at 2 uM by flow cytometry; format: cell-based; settings: mouse NIH3T3 cells expressing human MDR1
P-glycoprotein (ABCB1) = P-glycoprotein (ABCB1) (Homo sapiens, UniProt P08183); test: Inhibition of p-glycoprotein expressed in human K562/R7 cells assessed as inhibition of drug efflux at 10 uM by flow cytometry; format: cell-based; settings: K562/R7 cells expressing P-glycoprotein
Summary of the method: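 K562/R7 cells (1×10⁶/mL RPMI 1640) were incubated for 1 h at 37 °C with 10 μM daunorubicin (final), with or without 10 μM compound. Cells were washed in ice-cold PBS, kept on ice, and retained fluorescence was read by flow cytometry. Cyclosporin A served as positive control. Duplicate experiments carried out twice.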

BCRP (ABCG2) = target: T2, BCRP (ABCG2) (Homo sapiens, UniProt Q9UNQ0); test: Inhibition of BCRP expressed in HEK293 cells assessed as inhibition of drug efflux at 10 uM by flow cytometry; format: cell-based; settings: HEK293 cells expressing BCRP
T2 sequence (Q9UNQ0 whole entry): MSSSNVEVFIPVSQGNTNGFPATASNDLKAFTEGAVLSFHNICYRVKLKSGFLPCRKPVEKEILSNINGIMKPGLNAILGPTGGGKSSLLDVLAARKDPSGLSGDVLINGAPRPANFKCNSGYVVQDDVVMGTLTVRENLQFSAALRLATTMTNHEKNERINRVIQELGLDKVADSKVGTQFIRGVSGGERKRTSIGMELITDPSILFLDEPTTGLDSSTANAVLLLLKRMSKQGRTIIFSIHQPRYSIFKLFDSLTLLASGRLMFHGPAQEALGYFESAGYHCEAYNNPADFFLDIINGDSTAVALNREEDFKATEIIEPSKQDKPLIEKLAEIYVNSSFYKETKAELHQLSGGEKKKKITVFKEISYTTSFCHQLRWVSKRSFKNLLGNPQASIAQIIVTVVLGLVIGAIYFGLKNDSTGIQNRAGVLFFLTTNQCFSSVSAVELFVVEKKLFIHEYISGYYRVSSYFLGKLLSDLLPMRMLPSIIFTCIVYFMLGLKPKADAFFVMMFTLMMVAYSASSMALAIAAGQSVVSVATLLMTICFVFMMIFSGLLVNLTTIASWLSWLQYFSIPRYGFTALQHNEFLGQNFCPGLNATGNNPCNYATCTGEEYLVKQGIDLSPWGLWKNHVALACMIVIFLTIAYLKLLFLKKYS
Summary of the method: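 Human embryonic kidney 293 cells transfected with BCRP/ABCG2, tested with each compound at 10 μM. Intracellular fluorescent transported drug measured by flow cytometry. % efficacy = 100 × (FA − FBG)/(Fe − FBG): FA is transporter-expressing cells with drug, FBG is without drug (background), and Fe is control cells lacking the transporter. Mean of duplicate experiments carried out twice.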

[3] = target: T3, ATP-dependent translocase ABCB1 (Homo sapiens, UniProt P08183); test: Inhibition of human MDR1 expressed in mouse NIH3T3 cells assessed as inhibition of drug efflux by flow cytometry; format: cell-based
[4] = target: MRP1 (multidrug resistance-associated protein 1) (Homo sapiens, UniProt P33527); test: Inhibition of MRP1 expressed in BHK cells assessed as inhibition of drug efflux at 10 uM; format: cell-based; settings: hamster, BHK cells expressing MRP1
Summary of the method: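 BHK-21 cells expressing MRP1 were treated with compound at 10 μM in a flow-cytometric drug efflux inhibition assay. % inhibition of efflux was calculated as for the P-gp assay. Duplicates run twice.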

[5] = target: T3, ATP-dependent translocase ABCB1; test: Displacement of daunorubicin form R-site of human MDR1 expressed in mouse NIH3T3 cells at 0.11 to 1 uM by noncompetitive binding assay
[6] = Cytotoxicity against mouse NIH/3T3 cells assessed as effect on cell viability up to 1 uM after 72 hrs by MTT assay; format: cell-based; settings: nih3t3, 72 h
Summary of the method: (§1)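 Parental NIH3T3 or NIH3T3/P-gp (human MDR1-G185 transfected) cells were seeded at 2500 cells/well and allowed to attach for 24 h at 37 °C in 5% CO2. Compound was added at increasing concentrations in 1% DMSO and incubated for 72 h. Viability was read by MTT colorimetric assay. 100% survival was taken as cell number without compound.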

[7] = Cytotoxicity against mouse NIH/3T3 cells assessed as decrease in cell viability at > 2 uM after 72 hrs by MTT assay; format: cell-based; settings: nih3t3, 72 h; summary of the method: as §1
[8] = Cytotoxicity against mouse NIH/3T3 cells expressing human MDR1 assessed as effect on cell viability up to 1 uM after 72 hrs by MTT assay; format: ADME, cell-based; settings: nih3t3, 72 h; summary of the method: as §1
[9] = target: T3, ATP-dependent translocase ABCB1; test: Inhibition of human MDR1 expressed in mouse NIH3T3 cells assessed as potentiation of daunorubicin-mediated cytotoxicity at 1 uM; format: cell-based; settings: nih3t3, 1 µM
Summary of the method: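 Control NIH3T3 and NIH3T3/P-gp cells were seeded at 2500 cells/well and settled for 24 h. They were then exposed for 72 h at 37 °C in 5% CO2 to increasing daunorubicin concentrations with 1 μM modulator. Survival was read by MTT, with 100% taken as cell number without anticancer drug.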

[10] = Cytotoxicity against mouse NIH/3T3 cells expressing human MDR1 assessed as decrease in cell viability at > 2 uM after 72 hrs by MTT assay; format: ADME, cell-based; settings: nih3t3, 72 h; summary of the method: as §1
[11] = target: T3, ATP-dependent translocase ABCB1; test: Displacement of daunorubicin form H-site of human MDR1 expressed in mouse NIH3T3 cells at 0.11 to 1 uM by noncompetitive binding assay; format: cell-based; settings: in the assay text read “Hoechst 33342” for “daunorubicin”
Summary of the method: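 NIH3T3/P-gp and NIH3T3 cells (10⁵) were incubated with daunorubicin (5, 10, 15, 20 μM) or Hoechst 33342 (0–10 μM), with inhibitor at 0, 0.11, 0.22, 0.33 or 1 μM. Drug retained inside the cells after 1 h was measured by flow cytometry. Data were fitted to Michaelis–Menten to give Rmax and KM. KI came from Rmax⁰ = Rmax/(1+[I]/KI). Mean of two duplicate experiments.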

T1 sequence (P08183 whole entry): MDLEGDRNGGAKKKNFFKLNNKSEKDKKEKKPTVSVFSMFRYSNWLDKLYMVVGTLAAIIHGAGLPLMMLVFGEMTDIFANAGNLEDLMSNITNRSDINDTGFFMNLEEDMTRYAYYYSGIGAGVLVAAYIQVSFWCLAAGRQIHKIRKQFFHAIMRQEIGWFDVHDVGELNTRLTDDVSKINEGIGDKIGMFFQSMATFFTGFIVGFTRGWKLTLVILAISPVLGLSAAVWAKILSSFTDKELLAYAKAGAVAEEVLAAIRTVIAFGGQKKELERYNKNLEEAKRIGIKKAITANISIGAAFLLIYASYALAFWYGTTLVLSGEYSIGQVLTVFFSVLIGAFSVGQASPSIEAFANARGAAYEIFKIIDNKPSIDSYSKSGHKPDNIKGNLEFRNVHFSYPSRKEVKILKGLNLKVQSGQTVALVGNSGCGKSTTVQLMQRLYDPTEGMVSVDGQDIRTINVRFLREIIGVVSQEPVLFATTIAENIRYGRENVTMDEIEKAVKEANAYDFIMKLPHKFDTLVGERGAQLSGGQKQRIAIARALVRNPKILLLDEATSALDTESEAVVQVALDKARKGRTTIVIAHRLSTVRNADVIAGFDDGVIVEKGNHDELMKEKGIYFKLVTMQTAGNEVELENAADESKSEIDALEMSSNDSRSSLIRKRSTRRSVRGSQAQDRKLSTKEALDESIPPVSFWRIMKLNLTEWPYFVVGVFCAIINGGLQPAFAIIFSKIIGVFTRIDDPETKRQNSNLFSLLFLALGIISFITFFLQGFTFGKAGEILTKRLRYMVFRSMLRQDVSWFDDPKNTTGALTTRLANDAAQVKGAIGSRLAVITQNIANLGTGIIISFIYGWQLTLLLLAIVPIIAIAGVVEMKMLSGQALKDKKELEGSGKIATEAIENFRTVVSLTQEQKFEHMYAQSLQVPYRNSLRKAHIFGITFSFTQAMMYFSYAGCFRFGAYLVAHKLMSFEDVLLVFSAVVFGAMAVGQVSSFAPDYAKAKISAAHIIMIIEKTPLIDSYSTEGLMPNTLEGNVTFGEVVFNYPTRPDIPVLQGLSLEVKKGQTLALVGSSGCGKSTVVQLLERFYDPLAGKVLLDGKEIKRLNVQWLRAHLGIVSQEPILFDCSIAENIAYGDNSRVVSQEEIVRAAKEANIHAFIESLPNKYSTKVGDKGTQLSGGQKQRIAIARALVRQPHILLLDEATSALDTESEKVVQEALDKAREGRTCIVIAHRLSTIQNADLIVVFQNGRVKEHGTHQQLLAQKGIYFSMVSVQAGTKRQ
T3 sequence (P08183 whole entry): as above
Sequence of P-glycoprotein (ABCB1) (P08183 whole entry): as above

Row | SMILES | inhibition at 10 µM [1] | inhibition at 10 µM (P-glycoprotein (ABCB1)) | also measured
1 | CC(C)(C)OC(=O)C/C=C/[C@H](Cc1ccc(OC(C)(C)C)cc1)NC(=O)OC(C)(C)C | 71.2% |  | 
2 | CC(C)(C)OC(=O)N[C@@H](CCCC(=O)OCc1ccccc1)C(=O)N[C@@H](CCCCNC(=O)OCc1ccccc1)C(=O)OC(C)(C)C (Boc-[Aad](OBn)-Lys(Cbz)-OtBu) | 97.8% | 65.5% | inhibition at 2 µM [2]: 37%
3 | CC(C)(C)OC(=O)N[C@@H](CCOC(=O)C1CCCCC1)C(=O)N[C@@H](CCCCNC(=O)OCc1ccccc1)C(=O)OC(C)(C)C | 61.8% |  | 
4 | CC(C)(C)OC(=O)[C@H](CCCCNC(=O)OCc1ccccc1)NC(=O)[C@@H]1C[C@@H](OC(=O)C2CCCCC2)CN1C(=O)OC(C)(C)C | 106% | 94.9% | inhibition at 10 µM (BCRP (ABCG2)): 11.2%; IC50 [3]: 1.68 µM
5 | CC(C)(C)OC(=O)[C@H](CCCCNC(=O)OCc1ccccc1)NC(=O)[C@@H]1C[C@@H](OCc2ccccc2)CN1C(=O)OC(C)(C)C (Boc-[Hyp](Bn)-Lys(Cbz)-OtBu) |  | 83.5% | inhibition at 2 µM [2]: 120%; inhibition at 10 µM [4]: 7%
6 | CC(C)(C)OC(=O)N[C@@H](CC(=O)OCc1ccccc1)C(=O)C[C@H](CCCCNC(=O)OCc1ccccc1)C(=O)OCc1ccccc1 | 35.7% |  | 
7 | CC(C)(C)OC(=O)N[C@@H](CC(=O)OCc1ccccc1)C(=O)CCC(=O)N[C@@H](CCCCNC(=O)OCc1ccccc1)C(=O)OC(C)(C)C | 67.7% |  | 
8 | CC(C)(C)OC(=O)[C@H](CCCCNC(=O)OCc1ccccc1)NC(=O)[C@@H]1C[C@@H](OC(=O)Cc2ccccc2)CN1C(=O)OC(C)(C)C (Boc-[Hyp](PhAc)-Lys(Cbz)-OtBu) | 68.2% | 88.2% | inhibition at 10 µM (BCRP (ABCG2)): 10%
9 | CC(C)(C)OC(=O)[C@H](CCCCNC(=O)OCc1ccccc1)NC[C@@H]1C[C@@H](OCc2ccccc2)CN1C(=O)OC(C)(C)C |  | 77.6% | Activity [5]: Active; Activity [6]: Non-toxic; Activity [7]: Toxic; Activity [8]: Non-toxic; inhibition (INH) [9]: Active; inhibition at 10 µM [4]: 9%; Activity [10]: Toxic; Activity [11]: Active
10 | CC(C)(C)OC(=O)N[C@H](CN[C@@H](CCCCNC(=O)OCc1ccccc1)C(=O)OC(C)(C)C)Cc1ccc(OC(C)(C)C)cc1 | 49.1% |  | 
11 | CC(C)(C)OC(=O)CCC[C@@H](Cc1ccc(OC(C)(C)C)cc1)NC(=O)OC(C)(C)C | 78.7% |  | 
12 | CC(C)(C)OC(=O)CC[C@H](NC(=O)OC(C)(C)C)C(=O)N[C@@H](CCCCNC(=O)OCc1ccccc1)C(=O)OC(C)(C)C (Boc-Glu(OtBu)-Lys(Cbz)-OtBu) | 37.2% |  | 
13 | O=C(CCC(=O)N[C@@H](CCC(=O)OCc1ccccc1)C(=O)OCc1ccccc1)N[C@@H](CCC(=O)OCc1ccccc1)C(=O)OCc1ccccc1 [REVERSIN 213] | 26.6% |  | 
14 | CC(C)(C)OC(=O)N[C@@H](CCC(=O)OCc1ccccc1)C(=O)N[C@@H](CCCCNC(=O)OCc1ccccc1)C(=O)OC(C)(C)C (Boc-Glu(OBn)-Lys(Cbz)-OtBu) | 63.7% |  | 
15 | CC(C)(C)OC(=O)CNC(=O)[C@H](Cc1ccc(OC(C)(C)C)cc1)NC(=O)OC(C)(C)C | 93.4% |  | inhibition at 2 µM [2]: 38%
16 | CC(C)(C)OC(=O)CC(C(O)[C@H](Cc1ccc(OC(C)(C)C)cc1)NC(=O)OC(C)(C)C)S(=O)(=O)c1ccccc1 (stereo not given in full) | 104% |  | 
17 | CC(C)(C)OC(=O)N[C@@H](Cc1ccc(OC(C)(C)C)cc1)C(=O)N[C@@H](CCCCNC(=O)OCc1ccccc1)C(=O)OC(C)(C)C (Boc-Tyr(tBu)-Lys(Cbz)-OtBu) | 34% |  | 
18 | CC(C)(C)OC(=O)N[C@@H](CCOC(=O)Cc1ccccc1)C(=O)N[C@@H](CCCCNC(=O)OCc1ccccc1)C(=O)OC(C)(C)C | 59.6% |  | 
19 | O=C(CCC(=O)N[C@@H](CCC(=O)OCC1CCCCC1)C(=O)OCc1ccccc1)N[C@@H](CCC(=O)OCc1ccccc1)C(=O)OCc1ccccc1 | 29.3% |  | 
20 | CC(C)(C)OC(=O)N[C@@H](Cc1ccc(OC(C)(C)C)cc1)C(=O)CS(=O)(=O)c1ccccc1 | 49.1% |  | 
21 | CC(C)(C)OC(=O)N[C@@H](CCOCc1ccccc1)C(=O)N[C@@H](CCCCNC(=O)OCc1ccccc1)C(=O)OC(C)(C)C | 49.2% |  | 
22 | CC(C)(C)OC(=O)CC(C(=O)[C@H](Cc1ccc(OC(C)(C)C)cc1)NC(=O)OC(C)(C)C)S(=O)(=O)c1ccccc1 (stereo not given in full) | 106% |  | IC50 [3]: 1.55 µM
23 | CC(C)(C)OC(=O)[C@H](CCCCNC(=O)OCc1ccccc1)NC(=O)[C@@H]1C[C@@H](OCC2CCCCC2)CN1C(=O)OC(C)(C)C | 76.6% | 79.8% | inhibition at 2 µM [2]: 82.2%
24 | CC(C)(C)OC(=O)N[C@@H](CCCOC(=O)C1CCCCC1)C(=O)N[C@@H](CCCCNC(=O)OCc1ccccc1)C(=O)OC(C)(C)C | 82.3% | 80.4% | inhibition at 2 µM [2]: 35.7%
25 | CC(C)(C)OC(=O)N[C@@H](CC(=O)OCc1ccccc1)C(=O)N[C@@H](CCCCNC(=O)OCc1ccccc1)C(=O)OC(C)(C)C [REVERSIN 121] (Boc-Asp(OBn)-Lys(Cbz)-OtBu) | 75.8% | 88% | IC50 [3]: 1.41 µM
